Compounds with a hit are over-represented: about 2.2% of the library has one in this group of screens.
IMP-1 inh: inhibitors of Pseudomonas aeruginosa IMP-1 metallo-beta-lactamase; purified IMP-1, nitrocefin hydrolysis, epi-absorbance fluorescence; inhibition, % at 5.6 µM; actives 0.45% (n = 290,000);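 active means inhibition above the mean plus 3 SD of all compounds in the same screening run, cut at about 4.5% in these data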
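System: Purified recombinant IMP-1 metallo-beta-lactamase enzyme | Measured by: Fluorescence quenching readout, ex 480/em 530 nm | Replication: Singlicate | Incubation: 15 min preincubation plus 25 min reaction at 25 °C | Evaluation: Percent inhibition from optical density relative to buffer-blank wells | Benchmarks: DMSO with and without IMP-1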
PABP polyA inh: PABP-poly(A) binding inhibition. PABP-poly(A) RNA binding, fluorescence polarization. AID 2014. calls only at 35 µM. P11940. actives 1% (n = 290,000);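 further: calls also rest on retests at 20 µM and on dose response follow-up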
Target sequence (P11940 whole entry, looked up): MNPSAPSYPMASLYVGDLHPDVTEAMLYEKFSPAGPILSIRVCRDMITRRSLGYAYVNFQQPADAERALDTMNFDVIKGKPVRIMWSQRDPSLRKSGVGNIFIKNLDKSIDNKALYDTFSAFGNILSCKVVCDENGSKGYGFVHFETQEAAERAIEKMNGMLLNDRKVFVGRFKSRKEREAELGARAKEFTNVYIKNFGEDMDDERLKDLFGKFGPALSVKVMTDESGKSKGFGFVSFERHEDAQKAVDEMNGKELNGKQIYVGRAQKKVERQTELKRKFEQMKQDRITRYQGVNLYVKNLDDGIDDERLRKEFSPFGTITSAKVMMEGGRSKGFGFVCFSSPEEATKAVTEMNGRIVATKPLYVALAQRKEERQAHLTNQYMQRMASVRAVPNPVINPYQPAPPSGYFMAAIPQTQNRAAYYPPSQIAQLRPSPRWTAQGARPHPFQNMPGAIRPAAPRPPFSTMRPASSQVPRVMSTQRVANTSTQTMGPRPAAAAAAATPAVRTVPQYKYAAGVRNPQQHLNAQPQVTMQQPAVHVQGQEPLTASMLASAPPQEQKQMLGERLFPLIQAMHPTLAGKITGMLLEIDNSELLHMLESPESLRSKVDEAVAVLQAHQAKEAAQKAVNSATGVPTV
VIM-2 inhibitor: blocks Pseudomonas aeruginosa VIM-2 metallo-beta-lactamase; purified VIM-2, nitrocefin hydrolysis, epi-absorbance fluorescence; inhibition, % at 5.6 µM; actives 0.89% (n = 290,000);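 active means inhibition above the mean of all tested compounds plus 3 SD, cutoff set per screening run, cut at about 7.5% in these data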;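 further: red hydrolysis product quenches plate fluorescence so inhibitors raise well fluorescence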
eIF4H FP inh: inhibitors of RNA binding by human eIF4H | actives 0.94% (n = 290,000) | Q15056 | inhibition, % at 35 µM | eIF4H fluorescence polarization binding assay;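 further: calls also rest on retests at 20 µM and on dose response follow-up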
MLLE-PAM2 inh: blocks PAM2 peptide binding to the PABP1 MLLE domain | GST-MLLE / FITC-PAM2 fluorescence polarization | inhibition, % at 20 µM | actives 0.36% (n = 360,000); in the data active means inhibition above about 35%, passing the limit was not always enough
Of the large screens only hits and unclear results are named; the others gave an inactive call. Unless noted, how the calls were made is not given here.

COc1ccc(Cl)cc1NC(=O)c1noc(C)c1[N+](=O)[O-]	none
Cc1ccc(/C=N/N(C)C2=NS(=O)(=O)c3ccccc32)cc1	none
COC(=O)c1ccc(Nc2cc(C)nc3nc(C)nn23)cc1	none
CN1CCN(C(=O)CCN2C(=O)/C(=C/c3cccc(Br)c3)SC2=S)CC1	IMP-1 inh 5.5
CC[C@@H](C)[C@H](CN[C@H](CNC)[C@@H](C)O)NCCc1ccc(OC)cc1	VIM-2 inhibitor 11
Cc1ccc(S(=O)(=O)NCC(=O)OCC(=O)N2C(C)CCCC2C)cc1 (stereo unspecified)	none (no result: IMP-1 inh, PABP polyA inh, VIM-2 inhibitor, eIF4H FP inh)
CCC(c1nnc(SCC(=O)Nc2ccc(C(C)=O)cc2)n1C1CCCCC1)N(C)C (stereo unspecified)	VIM-2 inhibitor 12
CCOC(=O)COc1ccc2c3c(c(=O)oc2c1C)CCC3	VIM-2 inhibitor 8.1
N#CCCN(Cc1cccnc1)C(=S)NCc1ccco1	none
Cc1ccc(Cn2c(=S)[nH]c3ccc(N4CCOCC4)cc3c2=O)o1	PABP polyA inh active, eIF4H FP inh 72
CCN(CC)CCSC(=O)C(c1ccccc1)c1ccccc1	MLLE-PAM2 inh 47 (no result: IMP-1 inh, PABP polyA inh, VIM-2 inhibitor, eIF4H FP inh)
CCOC(=O)C1=C(COC(=O)[C@H](C)NS(=O)(=O)c2ccc(NC(C)=O)cc2)NC(=O)NC1C (stereo partly specified)	none (no result: IMP-1 inh, PABP polyA inh, VIM-2 inhibitor, eIF4H FP inh)
O=C(Oc1cc(=O)oc2c1c(=O)n1c3c(cccc23)CC1)c1ccc(F)cc1	none
O=C(COC(=O)c1ccc2c(c1)OCCO2)NCc1ccc(Cl)cc1	none (no result: IMP-1 inh, PABP polyA inh, VIM-2 inhibitor, eIF4H FP inh)
Cn1c(=O)c(-c2cc(Br)ccc2N)nc2ccccc21	none
CC(C)(C)c1ccc(S(=O)(=O)N2CCN(C3CCCC3)CC2)cc1	none
O=C(Nc1ccc(N2CCOCC2)c(Cl)c1)c1cccnc1Cl	none
CC1(C)S[C@@H]2[C@H](NC(=O)[C@H](N)c3ccccc3)C(=O)N2[C@H]1C(=O)O	PABP polyA inh active
CC(C)Cc1ccc(C(=O)Nc2ccc(Cc3ccncc3)cc2)o1	none
COc1ccc(Nc2nc3ccccc3n3cnnc23)cc1Cl	none
CC(C)Oc1ccc(N2CC(C(=O)Nc3ccccc3C(=O)NC3CC3)CC2=O)cc1 (stereo unspecified)	none (no result: IMP-1 inh, PABP polyA inh, VIM-2 inhibitor, eIF4H FP inh)
CCC(CC)COC(=O)C(C#N)c1nc2ccccc2nc1N1CCN(CC)CC1 (stereo unspecified)	PABP polyA inh active, eIF4H FP inh 81
CCn1c(=O)c2sccc2n2c(CCCC(=O)N3CCN(c4ccccn4)CC3)nnc12	VIM-2 inhibitor 8.8
O=C(NC(=S)Nc1ccc(C(=O)N2CCOCC2)cc1)c1ccc([N+](=O)[O-])cc1	MLLE-PAM2 inh 44
CC(NC(=O)COC(=O)CCC(=O)c1ccc(F)cc1)c1ccccc1 (stereo unspecified)	none (no result: IMP-1 inh, PABP polyA inh, VIM-2 inhibitor, eIF4H FP inh)
COc1ccc(N/N=C(/C(N)=O)C2=NC(C)(C)Cc3ccccc32)cc1	none
CCc1nnc(NC(=O)c2cc(-c3ccccn3)nc3ccccc23)s1	none
CCOC(=O)C(=CNc1cc(Cl)c(-c2ccco2)c(Cl)c1)C(=O)OCC	IMP-1 inh 6.1
COc1ccc(C2OC34CCCCC3C(C#N)(C#N)C2(C#N)C(=N)O4)cc1 (stereo unspecified)	PABP polyA inh inconclusive, eIF4H FP inh inconclusive
COCCC(=O)N1CCC(Oc2ccc(C(=O)NC3CCOC(C)(C)C3)cc2)CC1 (stereo unspecified)	none
COc1cc(NC(=O)CSc2ccc(-c3ccco3)nn2)cc(OC)c1	eIF4H FP inh 60
CC(On1c(-c2ccccc2)nc2ccc(Cl)cc21)C(=O)O (stereo unspecified)	none
COc1ccccc1/C=C/C(=O)NCC(=O)N1CCC(N(C)C2CCCC2)CC1	none
COc1ccc(C(=O)NC(=S)Nc2ccc(NC(=O)c3ccco3)cc2)cc1[N+](=O)[O-]	none
CC(C)NS(=O)(=O)c1ccc(NC(=S)NC(=O)c2cccc([N+](=O)[O-])c2)cc1	MLLE-PAM2 inh 48
CCOc1ccccc1NC(=O)CSc1nnc(-c2cccnc2)o1	MLLE-PAM2 inh 50 (no result: IMP-1 inh, PABP polyA inh, VIM-2 inhibitor, eIF4H FP inh)
O=C(NC(=S)Nc1nc(-c2ccc([N+](=O)[O-])cc2)cs1)c1ccco1	IMP-1 inh 62
COc1ccc(NC(=O)c2cc(C)nc3ccccc23)cc1S(=O)(=O)N1CCOCC1	none (no result: IMP-1 inh, PABP polyA inh, VIM-2 inhibitor, eIF4H FP inh)
Cc1ccccc1CNC(=O)c1ccc2nc(N3CCOCC3)sc2c1	none
COc1ccc(N=C2SC(CC(=O)Nc3ccccc3)C(=O)N2CCN2CCOCC2)cc1 (stereo unspecified)	PABP polyA inh active, eIF4H FP inh active
O=C(O)C(O)c1ccco1 (stereo unspecified)	PABP polyA inh active, eIF4H FP inh 104
O=C(O)c1cccc2cc(-c3ccccc3)oc(=O)c12	IMP-1 inh 4.8
COc1ccc(-n2nc3c(c2NC(=O)COc2cccc(OC)c2)CS(=O)(=O)C3)cc1	none
O=C(O)CC(NCc1ccco1)C(=O)OCCc1ccccc1 (stereo unspecified)	none
CC1CCCCC1NC(=O)COC(=O)CN1C(=O)c2ccccc2C1=O (stereo unspecified)	none (no result: IMP-1 inh, PABP polyA inh, VIM-2 inhibitor, eIF4H FP inh)
COc1ccc(C(=O)NC(=S)Nc2cccc(NC(=O)c3ccco3)c2)cc1[N+](=O)[O-]	MLLE-PAM2 inh 42
COc1cccc(CN(C)CC(=O)Nc2ccccc2C(=O)NC2CC2)c1	MLLE-PAM2 inh 89 (no result: IMP-1 inh, PABP polyA inh, VIM-2 inhibitor, eIF4H FP inh)
Cn1c(C(=O)N2CCN(C(=O)c3ccco3)CC2)cc2c(=O)n(C)c3ccccc3c21	VIM-2 inhibitor 11
Nn1c(CSc2nc3ccccc3o2)nnc1CSc1nc2ccccc2o1	none
NC(=O)c1nnn(-c2ccc([N+](=O)[O-])cc2)c1-c1ccccc1	none
Cc1sc2nc(SCC(N)=O)n(-c3ccccc3)c(=O)c2c1C	none
Cn1c(=O)c2sccc2n2c(CCCC(=O)N3CCCCC3)nnc12	none
CCCc1cc(=O)[nH]c(SCC(=O)Nc2sccc2C#N)n1	none (no result: IMP-1 inh, PABP polyA inh, VIM-2 inhibitor, eIF4H FP inh)
CCOc1ccc(NC(=O)Cn2c(=O)n(CC3CCCO3)c(=O)c3ccccc32)cc1 (stereo unspecified)	eIF4H FP inh active
Cc1ccc2nc(Cl)c(C3CC(c4cccs4)=NN3C(=O)CCCC(=O)O)cc2c1 (stereo unspecified)	none
COc1cc(-c2ccc(Nc3ccccc3C(=O)O)c(OC)c2)ccc1Nc1ccccc1C(=O)O	PABP polyA inh active, eIF4H FP inh 91
O=C(COC(=O)c1ccccc1Nc1cccc(C(F)(F)F)c1)NCc1ccco1	eIF4H FP inh 54
COC(=O)Cn1c2ccc(C)cc2c2nc3ccccc3nc21	none
CCCCCCc1cc2cc(C(N)=O)c(=N)oc2cc1O	PABP polyA inh active, eIF4H FP inh 96 (no result: MLLE-PAM2 inh)
COC(=O)c1c(-c2cccnc2)csc1NC(=O)c1cc(C)on1	VIM-2 inhibitor 9.7
O=C(Nc1ccc(Cl)cc1)P(=O)(O)c1ccccc1	none (no result: IMP-1 inh, PABP polyA inh, VIM-2 inhibitor, eIF4H FP inh)
O=C(CN1CCN(c2ccccn2)CC1)Nc1ccc(OC(F)(F)F)cc1	IMP-1 inh 6.1
CCn1c2ccc(C)cc2c2n[nH]c(=S)nc21	none
Cc1nnc2c(NC(C)C)nc3ccccc3n12	VIM-2 inhibitor 9.0
COc1ccc2c(=O)c(-c3ccc4c(c3)OCO4)coc2c1	none
CC(C)CC(=O)NC(=S)NNC(=O)c1ccc(NC(=O)C2CCCCC2)cc1	PABP polyA inh active, eIF4H FP inh 61
NC(=S)C(c1ccccc1)c1ncc(C(F)(F)F)cc1Cl (stereo unspecified)	MLLE-PAM2 inh 42
Cn1cc(/C=C2\SC(=S)N(N3CCOCC3)C2=O)c2ccccc21	IMP-1 inh 4.8
CC(C)CN(C(=O)CCNC(=O)c1ccccc1Cl)C1CCS(=O)(=O)C1 (stereo unspecified)	none (no result: IMP-1 inh, PABP polyA inh, VIM-2 inhibitor, eIF4H FP inh)
COCCN=c1scc(-c2ccc3c(c2)NC(=O)CO3)n1/N=C(\C)c1ccc(O)cc1	PABP polyA inh active
